Measured values published in ChEMBL document CHEMBL2169866, “Antihypertensive profile of 2-thienyl-3,4-methylenedioxybenzoylhydrazone is mediated by activation of the A2A adenosine receptor” (Eur J Med Chem, 2012).

Assays:
[1] = system: Rattus norvegicus; assay: Antihypertensive activity in spontaneous hypertensive rat assessed as reduction in systolic blood pressure at 10 mg/kg/day, ip for 14 days (reference value: 226 +/-11 mmHg); details: route intraperitoneal
[2] = system: Rattus norvegicus; assay: Antihypertensive activity in spontaneous hypertensive rat assessed as reduction in systolic blood pressure at 20 mg/kg/day, po for 14 days (reference value: 121.2 +/- 4.5 mmHg); type: functional, Artery
Outline: (§1)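 Male SHR, 13 weeks old, received 20 mg/kg orally once daily for 14 days. Noninvasive tail-cuff plethysmography 4 h post-dose gave systolic pressure, diastolic pressure and heart rate. Measurements were made at baseline and on days 1, 3, 5, 7, 11 and 14. n = 6, mean ± SEM.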

[3] = system: Rattus norvegicus; assay: Effect on heart rate in WKY rat at 10 mg/kg/day, ip for 14 days (reference value: 383 +/- 21 bpm); details: in vivo, 336 h
[4] = system: Aorta; assay: Vasorelaxation activity in WKY rat aortic rings with intact endothelium assessed as reduction in phenylephrine-induced contraction in presence of 100 nM A2A antagonist ZM241385; type: functional; parameters: scale not given: the % may be the effect or the level left
Outline: (§2)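 Isolated thoracic aortic rings from WKY rats were studied by isometric tension recording. Endothelium was judged intact when acetylcholine gave >80% relaxation, and was removed mechanically where stated. Rings were precontracted with a single phenylephrine concentration (10), then exposed to cumulative test concentrations (1–300). DMSO served as control. L-NAME, ZM 241385 (100 nM) or glibenclamide (5 µM) were added 20 min before phenylephrine. IC50 was derived per experiment. n = 6, mean ± SEM.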

[5] = system: Aorta; assay: Vasorelaxation activity in WKY rat aortic rings with intact endothelium assessed as reduction in phenylephrine-induced contraction in presence of 100 uM NOS inhibitor L-NAME; type: functional; parameters: scale not given: the % may be the effect or the level left
Outline: as §2

[6] = system: Rattus norvegicus; assay: Antihypertensive activity in spontaneous hypertensive rat assessed as reduction in diastolic blood pressure at 20 mg/kg/day, po for 7 days (reference value: 72.6 +/- 4.7 mmHg); type: functional, Artery
Outline: as §1

[7] = system: Rattus norvegicus; assay: Effect on heart rate in spontaneous hypertensive rat at 10 mg/kg/day, ip for 14 days (reference value: 419 +/- 11 bpm); details: in vivo, 336 h
[8] = system: Rattus norvegicus; assay: Effect on heart rate in spontaneous hypertensive rat at 10 mg/kg/day, ip for 7 days (reference value: 419 +/- 11 bpm); details: in vivo, 168 h
[9] = system: Rattus norvegicus; assay: Antihypertensive activity in spontaneous hypertensive rat assessed as reduction in systolic blood pressure at 10 mg/kg/day, ip for 7 days (reference value: 226 +/-11 mmHg); details: route intraperitoneal
[10] = system: Aorta; assay: Vasorelaxation activity in WKY rat aortic rings with denuded endothelium assessed as reduction in phenylephrine-induced contraction in presence of 5 uM KATP channel blocker glibenclamide; type: functional; parameters: scale not given: the % may be the effect or the level left
Outline: as §2

[11] = system: Aorta; assay: Vasorelaxation activity in WKY rat aortic rings with intact endothelium assessed as reduction in phenylephrine-induced contraction; type: functional, tissue-based
Outline: as §2

[12] = system: Rattus norvegicus; assay: Antihypertensive activity in spontaneous hypertensive rat assessed as reduction in systolic blood pressure at 20 mg/kg/day, po for 7 days (reference value: 121.2 +/- 4.5 mmHg); type: functional, Artery
Outline: as §1

[13] = system: Rattus norvegicus; assay: Antihypertensive activity in spontaneous hypertensive rat assessed as reduction in diastolic blood pressure at 10 mg/kg/day, ip for 14 days (reference value: 175.9 +/-7.3 mmHg); details: route intraperitoneal
[14] = system: Rattus norvegicus; assay: Effect on systolic blood pressure in WKY rat at 10 mg/kg/day, ip for 14 days (reference value: 121.1 +/- 4.5 mmHg); details: in vivo, 336 h
[15] = target: Adenosine receptor A2a (Homo sapiens) (UniProt P29274); assay: Displacement of [3HCGS21680 from human recombinant A2A receptor expressed in HEK293 cells at 10 uM; type: cell-based
Sequence of Adenosine receptor A2a (Homo sapiens) (P29274 whole entry): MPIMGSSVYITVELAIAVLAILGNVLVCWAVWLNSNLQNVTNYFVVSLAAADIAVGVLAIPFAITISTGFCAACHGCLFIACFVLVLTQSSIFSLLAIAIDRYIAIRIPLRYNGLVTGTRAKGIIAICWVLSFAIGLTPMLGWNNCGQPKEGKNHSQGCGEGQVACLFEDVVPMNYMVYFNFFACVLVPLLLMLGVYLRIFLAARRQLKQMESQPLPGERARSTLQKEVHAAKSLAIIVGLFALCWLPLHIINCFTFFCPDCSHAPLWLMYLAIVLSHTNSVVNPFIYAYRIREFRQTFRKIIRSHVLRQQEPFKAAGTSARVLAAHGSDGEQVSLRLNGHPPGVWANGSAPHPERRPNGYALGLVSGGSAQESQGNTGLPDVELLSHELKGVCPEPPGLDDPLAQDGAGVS
Outline: (§3)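 Radioligand competition binding used agonist radioligands at these levels: [3H]CCPA 1 nM for A1, [3H]CGS21680 6 nM for A2A, and [125I]AB-MECA 0.15 nM for A3. Results are expressed as percent inhibition of control specific binding: 100 − (measured specific binding / control specific binding × 100).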

[16] = system: Aorta; assay: Vasorelaxation activity in WKY rat aortic rings with intact endothelium assessed as reduction in phenylephrine-induced contraction relative to untreated control; type: functional; parameters: scale not given: the % may be the effect or the level left
Outline: as §2

[17] = target: T1, Adenosine receptor A1 (Homo sapiens) (UniProt P30542); assay: Displacement of [3H]CCPA from human recombinant A1 receptor expressed in CHO cells at 10 uM; type: cell-based
T1 sequence (whole entry): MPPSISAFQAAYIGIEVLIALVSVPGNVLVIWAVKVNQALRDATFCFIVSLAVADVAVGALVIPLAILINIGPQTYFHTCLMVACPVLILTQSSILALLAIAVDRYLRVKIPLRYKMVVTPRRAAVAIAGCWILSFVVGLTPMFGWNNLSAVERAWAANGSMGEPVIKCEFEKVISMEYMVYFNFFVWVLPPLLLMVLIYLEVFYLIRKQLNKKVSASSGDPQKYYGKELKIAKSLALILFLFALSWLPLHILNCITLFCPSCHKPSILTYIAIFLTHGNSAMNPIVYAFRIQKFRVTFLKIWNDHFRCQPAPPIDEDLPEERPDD
Outline: as §3

[18] = system: Rattus norvegicus; assay: Antihypertensive activity in spontaneous hypertensive rat assessed as reduction in diastolic blood pressure at 10 mg/kg/day, ip for 7 days (reference value: 175.9 +/-7.3 mmHg); details: route intraperitoneal
[19] = system: Rattus norvegicus; assay: Antihypertensive activity in spontaneous hypertensive rat assessed as reduction in diastolic blood pressure at 20 mg/kg/day, po for 14 days (reference value: 72.6 +/- 4.7 mmHg); type: functional, Artery
Outline: as §1

[20] = system: Rattus norvegicus; assay: Effect on heart rate in spontaneous hypertensive rat at 20 mg/kg/day, po for 14 days (reference value: 383 +/- 21 bpm); type: organism-based; parameters: route oral; details: in vivo, 336 h
Outline: as §1

[21] = system: Rattus norvegicus; assay: Effect on diastolic blood pressure in WKY rat at 10 mg/kg/day, ip for 14 days (reference value: 72.6 +/- 4.7 mmHg); details: in vivo, 336 h
[22] = system: Aorta; assay: Vasorelaxation activity in WKY rat aortic rings with denuded endothelium assessed as reduction in phenylephrine-induced contraction relative to untreated control; type: functional; parameters: scale not given: the % may be the effect or the level left
Outline: as §2

[23] = system: Rattus norvegicus; assay: Effect on diastolic blood pressure in WKY rat at 10 mg/kg/day, ip for 7 days (reference value: 72.6 +/- 4.7 mmHg); details: in vivo, 168 h
[24] = system: Rattus norvegicus; assay: Effect on systolic blood pressure in WKY rat at 10 mg/kg/day, ip for 7 days (reference value: 121.1 +/- 4.5 mmHg); details: in vivo, 168 h
[25] = system: Rattus norvegicus; assay: Effect on heart rate in WKY rat at 10 mg/kg/day, ip for 7 days (reference value: 383 +/- 21 bpm); details: in vivo, 168 h
[26] = target: T2, Adenosine receptor A3 (Homo sapiens) (UniProt P0DMS8); assay: Displacement of [[125I]AB-MECA from human recombinant A3 receptor expressed in HEK293 cells at 10 uM; type: cell-based
T2 sequence (whole entry): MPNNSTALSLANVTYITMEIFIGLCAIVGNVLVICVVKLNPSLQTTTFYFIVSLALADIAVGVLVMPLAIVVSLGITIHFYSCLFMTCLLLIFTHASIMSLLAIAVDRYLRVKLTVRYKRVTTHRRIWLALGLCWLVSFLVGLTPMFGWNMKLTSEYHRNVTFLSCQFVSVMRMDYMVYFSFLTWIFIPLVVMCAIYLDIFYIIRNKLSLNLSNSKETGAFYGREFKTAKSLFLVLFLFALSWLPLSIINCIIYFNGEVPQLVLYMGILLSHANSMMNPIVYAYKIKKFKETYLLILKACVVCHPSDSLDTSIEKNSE
Outline: as §3

[27] = system: Rattus norvegicus; assay: Effect on heart rate in spontaneous hypertensive rat at 20 mg/kg/day, po for 7 days (reference value: 383 +/- 21 bpm); type: organism-based; parameters: route oral; details: in vivo, 168 h
Outline: as §1

- IC50 [11]: 6.9 µM
- inhibition [15]: 47.5%
- inhibition [17]: 29.1%
- inhibition [26]: 67.5%
SMILES: O=C(N/N=C/c1ccc2c(c1)OCO2)c1cccs1
- Activity [1]: 118 mmHg
- Activity [2]: 109 mmHg
- Activity [3]: 398 bpm
- Activity [4]: 8.3%
- Activity [5]: 9.1%
- Activity [6]: 79.4 mmHg
- Activity [7]: 344.8 bpm
- Activity [8]: 376 bpm
- Activity [9]: 126.2 mmHg
- Activity [10]: 3.6%
- Activity [11]: Dose-dependent effect
- Activity [12]: 109 mmHg
- Activity [13]: 95.5 mmHg
- Activity [14]: 109 mmHg
- Activity [16]: 100%
- Activity [18]: 106.2 mmHg
- Activity [19]: 88 mmHg
- Activity [20]: 398 bpm
- Activity [21]: 88 mmHg
- Activity [22]: 28.4%
- Activity [23]: 79.4 mmHg
- Activity [24]: 109 mmHg
- Activity [25]: 379 bpm
- Activity [27]: 379 bpm
